Test [1] is described as follows: OD615 S. cerevisiae growth inhibition, permissive medium, pilot counter-assay, permissive growth control for S. cerevisiae lifespan shortening project (AID 705;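 active means growth inhibition above 25% in both replicates, a cutoff set 3 SD above the mean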). The following applies: OD615, 24 h, at 10 µM, hits give high values. A digest of the protocol:
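System: Engineered DeaD yeast | Buffer or medium: SC raffinose/galactose permissive medium | Incubation: Cells pre-grown 4 h, then 24 h compound exposure, 30 °C humidified | Measured by: Absorbance (optical density) at 615 nm | Read-out: Reduction in yeast growth (OD615)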

The nature of test [2]: Restrictive medium S. cerevisiae growth inhibition, OD615, pilot screen of yeast lifespan reduction project, restrictive growth control (AID 706;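 active means growth inhibition above a set limit, 3 SD over mean compound inhibition, in both replicates, cut at about 43% in these data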;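 further: modified DeaD lifespan yeast strain shifted to restrictive glucose medium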). The settings on record: OD615, 48 h, at 10 µM, hits give high values. The method, boiled down:
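Material: modified S. cerevisiae; Medium: glucose-based CSMM-D restrictive medium; Compound dosing: one concentration, 10 µM final, 0.25% DMSO; Incubation: 48 h compound exposure at 30 °C; Measured by: OD615.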

The nature of test [3]: viability gain of MRP-1-high H69AR cells under doxorubicin, pilot screen, MRP-1 activator project, CellTiter-Glo, duplicate (AID 807;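 active means viability increase at or above a cutoff of the median across tested compounds plus 3 SD, cut at about 8.5% in these data, passing the limit was not always enough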;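 further: compound pretreatment 18-22 h then 72 h combined with doxorubicin; 0% = doxorubicin alone and 100% = vehicle without doxorubicin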). The settings on record: H69AR viability with doxorubicin, CellTiter-Glo luminescence; at 10 µM; hits give high values. (In general: In ATP-based viability assays light output follows the ATP content of the culture.)
The nature of test [4]: growth suppression of beta-catenin knockout HCT116, pilot screen, human colon tumor cells (AID 823).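 Further: 0% = wells killed by 20 µM Hyamine and 100% = untreated DMSO cell wells.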 The settings on record: CellTiter-Glo, 60 h, at 10 µM, hits give low values.
The nature of test [5]: growth suppression of PTEN-deleted HCT116, pilot screen, cell-based, HCT116 clonal line, CellTiter-Glo (AID 824;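 active means viability at or below 27.92% in each of two runs, the all-compound median minus 4 SD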;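 further: 0% = 20 µM Hyamine control and 100% = vehicle cell control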). The settings on record: 60 h, at 10 µM, hits give low values.
A short description of test [6]: inhibitors of the yeast RAM network, pilot screen, dse1pr::URA3 reporter, 5-FOA selection (AID 869;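 active means inhibition over a set limit, the all-compound mean plus 3 SD, in both replicate runs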;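 further: 0% = DMSO wells with no growth and 100% = 10 µM 1-NA-PP1 with full growth; RAM network block rescues cells from 5-FOA so hits raise OD615 growth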). The settings on record: S. cerevisiae dse1pr::URA3 5-FOA growth, OD615, 2 d; at 10 µM; hits give high values; strain carries analog-sensitive mutant Cbk1 kinase.
Test [7] in a line: RAM signaling pathway blockade in yeast – S. cerevisiae, Pdr1DBD-CYC8 efflux-inhibited sensitized strain, primary screen (AID 1298;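 active means RAM network inhibition above 8.4% in each of two replicates, 3 SD over the compound average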;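 further: 0% = DMSO untreated cells without growth and 100% = 10 µM 1-NA-PP1 full growth; higher means more yeast growth rescued from 5-FOA killing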). The settings on record: S. cerevisiae cbk1-as DSE1-URA3 strain, 5-FOA growth OD615, 2 d; at 50 µM; hits give high values.

Unmarked numbers belong to inactive results. Inconclusive results are not listed. Active and inactive are the calls of the source.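 How the source made its calls, unless noted: active means cell viability at or below a set limit in both duplicate runs, the limit being the all-compound median minus 4 SD (cut at about 23% in these data, passing the limit was not always enough); inconclusive means no clear call, values can overlap the other calls; inactive means the rest.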

In general, viability refers to a read-out of living cells in per cent, often relative to untreated cells. A word on the inhibition: it is the relative decrease from the control value, in per cent.

With `Cc1cccc(Nc2ncnc3nc[nH]c23)c1`, the figures for the growth inhibition in test [1] and in test [2] were 3.02% and 32.5%, respectively. The viability increase in test [3] was -1.96%. The figures for the viability in test [4] and in test [5] were 101% and 97.6%, respectively. Besides, in test [6], the inhibition was 2.31%. Also, the RAM network inhibition in test [7] is 3.11%.

On to `CCOC(=O)N1CCN(C(=O)Cn2ncc3ccccc32)CC1`, for which the growth inhibition in test [1] was -14.3%; in test [2] it was -4.71%. Besides, the viability increase in test [3] is -1.62%. Besides, the values for the viability in test [4] and in test [5] were 105% and 89.4%, respectively. The inhibition in test [6] was 3.38%. The RAM network inhibition in test [7] was 2.51%.

Turning to `O=C(CSc1nc2c([nH]c3ccccc32)c(=O)n1-c1cccc(Cl)c1)N1CCOCC1`, the growth inhibition in test [1] was -16.6%; in test [2] it was -12.8%. In addition, in test [3], the viability increase is -3.3%. In addition, the results for the viability in test [4] and in test [5] were 79.6% and 79.9%, respectively. In addition, the inhibition in test [6] was 1.64%. For the same compound, the RAM network inhibition in test [7] was 3.01%.

As to `CC(=O)N1c2ccccc2N(Cc2ccc(C)cc2C)C(=O)C1(C)C`, the results for the growth inhibition in test [1] and in test [2] were -6.6% and 5.81%, respectively. For the same compound, the viability increase in test [3] was -6.55%. Moreover, the viability in test [4] is 16% (active); in test [5], 20.7% (active). In test [6], the inhibition is 1.14%. Besides, the RAM network inhibition in test [7] is 9.4%.

On to `CCOC(=O)CSC1=C(C#N)C(c2ccc(Cl)cc2)CC(=O)N1` (stereo unspecified), for which the growth inhibition in test [1] and in test [2] was -15.6% each time. For the same compound, the viability increase in test [3] is 0.52%. For the same compound, the values for the viability in test [4] and in test [5] were 87.8% and 82.5%, respectively. Further, the inhibition in test [6] is 0.69%. The RAM network inhibition in test [7] is 0.53%.

Take `COC(=O)C(C)Sc1nnc(Cc2cc(=O)[nH]c(=O)[nH]2)n1-c1ccc(Cl)cc1` (stereo unspecified): the growth inhibition was -13.7% in test [1] and -7.63% in test [2]. For the same compound, the viability increase in test [3] is -1.15%. Besides, the viability in test [4] was 104%; in test [5], 95.6%. In test [6], the inhibition is 1.97%. In test [7], the RAM network inhibition is 1%.

In the case of `COc1ccccc1CNC(=O)Cn1cc2c(n1)CCCC2`, the results for the growth inhibition in test [1] and in test [2] were -6.06% and -7.73%, respectively. Further, the viability increase in test [3] is 13.7% (active). The values for the viability in test [4] and in test [5] were 107% and 101%, respectively. For the same compound, the inhibition in test [6] was 0.685%. The RAM network inhibition in test [7] was 3.05%.

`COc1cccc(-c2nnc(SCC(=O)N3CC(C)CC(C)C3)o2)c1` (stereo unspecified): the growth inhibition in test [1] is -6.77%; in test [2], -0.75%. The viability increase in test [3] was -3.25%. Further, the results for the viability in test [4] and in test [5] were 98% and 90.5%, respectively. Further, the inhibition in test [6] was 0.535%. In test [7], the RAM network inhibition was 0.7%.

Take `COc1ccc(NC(=O)Nc2nnc(N3CCC(C)CC3)s2)cc1OC`: the values for the growth inhibition in test [1] and in test [2] were -8.13% and -23%, respectively. Moreover, the viability increase in test [3] was -4.49%. Moreover, the viability in test [4] is 107%; in test [5], 98.1%. Moreover, the inhibition in test [6] is 1.59%. In addition, the RAM network inhibition in test [7] is 1.42%.

As for `COc1ccc(OC)c(N(CC(=O)NC2CC2)S(=O)(=O)c2ccc(C)cc2)c1`, the growth inhibition in test [1] was -13.6%; in test [2], -20.4%. Moreover, the viability increase in test [3] is -0.94%. In addition, the viability in test [4] is 96.1%; in test [5] it was 93.2%. Besides, the inhibition in test [6] is 0.73%. In addition, in test [7], the RAM network inhibition is 3.7%.

With `COc1ccc2c(c1)CC(C1(O)C(=O)N(C)c3ccccc31)C2=O` (stereo unspecified), the growth inhibition in test [1] is 2.02%; in test [2], -8.81%. In addition, the viability increase in test [3] was -3.79%. Also, the values for the viability in test [4] and in test [5] were 94% and 93.3%, respectively. The inhibition in test [6] is 0.845%. Further, the RAM network inhibition in test [7] is 2.96%.

As for `CC(NC(=O)C1CCCN(S(=O)(=O)c2cnc[nH]2)C1)c1ccccc1` (stereo unspecified), the growth inhibition is 2.1% in test [1] and 2.4% in test [2]. For the same compound, the viability increase in test [3] was -0.99%. Besides, the viability in test [4] was 98.3%; in test [5], 97.4%. Moreover, in test [6], the inhibition is -0.19%. Moreover, the RAM network inhibition in test [7] is -0.35%.

Regarding `COc1ccc(N2C(=O)C3CCCN3C2c2ccccc2OC)cc1` (stereo unspecified), the growth inhibition was 2.4% in test [1] and -3.83% in test [2]. The viability increase in test [3] is -3.2%. Besides, the viability in test [4] is 103%; in test [5] it was 97.4%. Moreover, in test [6], the inhibition is 0.02%. Further, the RAM network inhibition in test [7] is 0.12%.

For the compound `CNC(=O)c1cc2cc(OC)ccc2n1CCN(C)C`, the growth inhibition in test [1] was -8.87%; in test [2], -16.4%. Further, the viability increase in test [3] was -3.65%. The viability is 92% in test [4] and 87.2% in test [5]. For the same compound, in test [6], the inhibition was 2.31%. In addition, the RAM network inhibition in test [7] is 6.18%.

Turning to `Cc1ccccc1-c1nnc(-c2ccccc2)o1`, the figures for the growth inhibition in test [1] and in test [2] were -0.03% and -4.75%, respectively. Moreover, the viability increase in test [3] was -4.15%. Also, the results for the viability in test [4] and in test [5] were 80.9% and 83.1%, respectively. For the same compound, the inhibition in test [6] is 1.82%. In addition, the RAM network inhibition in test [7] is 0.2%.

As to `Cc1ccc(C(C)C)c(OCC(=O)N2CCOCC2)c1`, the growth inhibition in test [1] is -10.1%; in test [2] it was -20.3%. Further, in test [3], the viability increase is -0.67%. The viability in test [4] is 99.3%; in test [5] it was 91.4%. Besides, the inhibition in test [6] was 1.69%. In addition, the RAM network inhibition in test [7] is 1.97%.

`COc1ccc(-c2nc(CS(=O)CC(=O)N3CCc4ccccc4C3)c(C)o2)cc1` (stereo unspecified): the growth inhibition in test [1] is 2.66%; in test [2], 32.7%. Also, the viability increase in test [3] is -2.66%. For the same compound, the viability was 85.6% in test [4] and 88.8% in test [5]. Besides, in test [6], the inhibition is 1.13%. Further, the RAM network inhibition in test [7] was 3.48%.

Turning to `CC(C)(C)c1ccc(NC(=O)NCc2ccco2)cc1`, the figures for the growth inhibition in test [1] and in test [2] were -8.65% and 2.62%, respectively. In addition, the viability increase in test [3] was -5%. In addition, the values for the viability in test [4] and in test [5] were 63.8% and 64.5%, respectively. Further, in test [6], the inhibition is 1.23%. For the same compound, the RAM network inhibition in test [7] was -0.31%.

(Values after PubChem BioAssay.)
